Screening data from PubChem BioAssay.
An excerpt weighted towards active compounds, which were near 2.7% of everything screened.
PLK1 inh: human PLK1 kinase inhibitors, primary screen, biochemical, TR-FRET | Serine/threonine-protein kinase PLK1 (Homo sapiens), P53350 | recombinant PLK1 kinase, TR-FRET peptide phosphorylation | inhibition, % at 10 µM | hit rate 0.53% among 97,000 | AID 619, 2007;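 active means inhibition of 50% or more in the single-concentration screen; inactive means inhibition below 50%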;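 further: 0% = DMSO max control and 100% = H-89 dihydrochloride min control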
PLK1 PBD inh: Plk1 polo box domain binding inhibitors, primary screen, biochemical, fluorescence polarization | inhibition, %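 (tested at about 20 µM)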 | Serine/threonine-protein kinase PLK1 (Homo sapiens), P53350 | Plk1 PBD phosphopeptide binding | hit rate 0.13% among 97,000 | AID 693, 2007; in the data active means inhibition above about 34%, passing the limit was not always enough
LYP inh 2: PTPN22 phosphatase inhibitors, primary screen, biochemical, DiFMUP fluorescence, 2 µM; recombinant LYP catalytic domain; inhibition, % at 2 µM; AID 640, 2007; Tyrosine-protein phosphatase non-receptor type 22 (Homo sapiens), Q9Y2R2; hit rate 0.21% among 96,000;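 active means inhibition at 2 µM at or above a set limit, the screen mean plus 3 SD, cut at about 24% in these data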;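 further: 0% = DMSO with enzyme and 100% = enzyme fully blocked by orthovanadate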
PTPN22 act: LYP phosphatase activators, primary screen, biochemical, DiFMUP fluorescence, 2 µM | Tyrosine-protein phosphatase non-receptor type 22 (Homo sapiens), Q9Y2R2 | recombinant LYP; 0 = plate median, 100 = signal doubled | activation, % at 2 µM | hit rate 0.11% among 96,000 | AID 697, 2007;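 active means activation at 2 µM above a set limit, the mean plus 5 SD, cut at about 37% in these data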
Rev-RRE block: HIV-1 Rev-RRE binding inhibitors, primary screen, biochemical, FRET, protein-RNA interaction; Rev peptide-RRE RNA binding; P05866; hit rate 0.79% among 97,000; inhibition, % at 8 µM;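 active means inhibition above the screen-wide mean plus 3 SD, cut at about 35% in these data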;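 further: 0% = median DMSO wells and 100% = median Neomycin B control wells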
Target sequence (P05866 whole entry, looked up): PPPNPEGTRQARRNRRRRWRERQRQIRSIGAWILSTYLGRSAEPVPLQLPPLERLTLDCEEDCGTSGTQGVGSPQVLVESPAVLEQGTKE
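Test system: Cy5-tagged RRE RNA duplex with fluorescein-tagged Rev peptide | Read-out: % inhibition of FRET ratio versus controls | Probe or stimulus: Labelled Rev peptide | Incubation: 5 min RNA-compound premix plus 15 min binding step, 25 °C | Technique: FRET fluorescence readout | Benchmarks: DMSO low control, neomycin B high control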
hDAT+cocaine: changed hDAT dopamine uptake under cocaine IC80, either direction, primary screen, cocaine antagonist project, cell-based, LLC-PK1 hDAT, [14C]-dopamine uptake, MLSMR; B-score at 10 µM; Sodium-dependent dopamine transporter (Homo sapiens), Q01959; hit rate 1.3% among 110,000; LLC-PK1 hDAT cells, [14C]-dopamine uptake with cocaine IC80; actives deviate in either direction; AID 449768, 2010;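 active means Z score or B-score, a plate-position-corrected score, falls beyond the plate's 99.7% confidence bounds, in either direction; inactive means both scores lie inside the 99.7% bounds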;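 further: scored against the spread of the other compound wells on the same plate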
Active calls of the source: *; nt = no result given; [ ] = another dose, or the depositor's remark.

SMILES	PLK1 inh	PLK1 PBD inh	LYP inh 2	PTPN22 act	Rev-RRE block	hDAT+cocaine
COc1ccc(CNc2nc(NCc3ccc(OC)cc3)n(C(=O)c3ccccc3[N+](=O)[O-])n2)cc1	-14	-9	-4	6	11	0.8
COc1ccc(S(=O)(=O)n2nc(C)cc2C)c(C)c1C	-17	7	1	-4	-1	-0.9
CC[n+]1c(/C=C/Nc2ccccc2)oc2ccccc21	-17	-26	2	4	52*	0.2
Cc1ccc2[nH]c3c(c2c1)CN(C(=O)CN1CC(C)OC(C)C1)CC3 (stereo not given)	-13	-12	13	-12	61*	-0.066
CNS(=O)(=O)c1cccc(C(=O)OCC(=O)N2CCc3ccccc3C2)c1	-4	-1	-2	4	1	-0.82
O=C(Nc1ccccc1OC(F)F)c1ccc(Br)o1	-9	6	1	-3	0	-2.5*
COC(=O)C(/C=N/OCc1ccc([N+](=O)[O-])cc1)NC(=O)c1cccc(Cl)c1 (stereo not given)	-5	-7	-17	17	14	-0.3
N#CC1(C#N)CC(C=O)=C(N)C1(C#N)CC(=O)c1ccc(F)cc1 (stereo not given)	-2	1	18	-15	84*[fluorescence artefact?]	-2.2*
O=C(c1nn(Cc2ccccc2)c(=O)c2ccccc12)N1CCN(C/C=C/c2ccccc2)CC1	-3	2	-11	15	-1	4*
CN(C(=O)Nc1ccc(Cl)cc1Cl)[C@H]1c2cc(Br)ccc2OC[C@H]1CO	-6	-42	nt	nt	3	1.1
C#CCCOC(=O)N1C2=NC(C(=O)OC)=C(C(=O)OC)[C@@H]3N(Cc4ccccc4)c4ccccc4[C@]23C[C@H]1C(=O)OC	nt	nt	nt	nt	nt	0.87
CC(=O)[C@@H]1[C@@H]2C(=O)N(C3CCCCC3)C(=O)[C@@H]2C2c3ccccc3C=CN21 (stereo not given in full)	-19	-17	2	2	41*	-0.019
COC(=O)NCCOC(=O)N(O)c1ccc(Br)cc1	-5	20	-2	1	1	0.68
C=CCn1c(SCC(=O)N2CCc3ccccc3C2)nc2sc(C)cc2c1=O	-6	13	6	-3	2	-0.08
O=c1cc(N2CCOCC2)[nH]c(=O)n1Cc1ccc(F)cc1	69*	-17	nt	nt	8	-0.37
COc1ccc(CC(=O)Nc2cccc(-c3nnc(-c4ccccc4)o3)c2)cc1OC	-9	14	-5	1	1	2.7*
CCn1c(SCC(=O)Nc2ccc3c(c2)oc2ccccc23)nnc1-c1ccc(N)cc1	-4	-12	-6	7	-1	1.5
CC(=O)N(Cc1ccc(F)cc1)C1=C(NCc2ccccc2)C(=O)c2ccccc2C1=O	-10	-5	6	-6	11	-4.3*
O=C(NCC1CC1)c1cc(-c2ccccc2)nn1CC1CC(c2cccnc2)=NO1 (stereo not given)	nt	nt	nt	nt	nt	0.33
COC(=O)C(OC(=O)c1ccc(OC)cc1)C(=O)OC	-9	-6	6	-7	4	0.18
C=CCn1nnc2sc3c(c2c1=O)CCC(C)C3 (stereo not given)	-30	-11	1	0	3	-0.65
Cc1ccc(NCc2nnc(SCC(=O)NCc3ccco3)n2CC2CCCO2)cc1Cl (stereo not given)	-5	0	18	-13	5	0.77
CCn1nc(C)c(/C=C2\CCCC3=C2OC(N)=C(C#N)C3c2c(C)nn(CC)c2C)c1C (stereo not given)	-6	-16	2	-3	47*	1.3
COc1ccccc1N(CC(=O)NCc1ccccc1)C(=O)CCC(=O)Nc1cc(C)ccn1	-6	11	-1	3	3	2.5*
CC(=O)[C@H]1[C@@H]2C(=O)N(c3cccc(Cl)c3)C(=O)[C@@H]2[C@H]2c3ccccc3C=CN21	0	-18	10	-12	60*	-0.27
SMILES	PLK1 inh	PLK1 PBD inh	LYP inh 2	PTPN22 act	Rev-RRE block	hDAT+cocaine
COc1ccccc1CNC(=O)C1CC2Cn3c(nc4cc(Cl)c(Cl)cc43)C2N1C (stereo not given)	nt	nt	nt	nt	nt	1.9
Cc1cc(C)n(C(=O)CCCCCCCCC(=O)n2nc(C)cc2C)n1	-12	-8	6	-3	8	-0.93
CC(C)[C@@H](C(=O)N1CCNCC1)n1cc(CCO)nn1	nt	nt	nt	nt	nt	-0.98
COc1cc(CNCCc2c[nH]c3ccccc23)ccc1OCc1ccccc1F	-9	4	-4	7	5	2.5*
COc1cccc(-c2cc(C(F)(F)F)c3c(N)c(C#N)sc3n2)c1	-16	10	3	0	29	nt
CCCNC(=O)CS(=O)Cc1nc(-c2ccc(OC)cc2)oc1C (stereo not given)	67*	-24	nt	nt	0	-0.9
COc1ccc(Nc2ncnc3nc[nH]c23)cc1OC	nt	nt	nt	nt	nt	0.032
c1ccc2[nH]c(CN3CCN(c4ncnc5c4oc4ccccc45)CC3)nc2c1	-1	0	0	-1	11	0.64
N#C/C(=C/c1ccc(N2CCCCCC2)o1)c1ccc(Cl)cc1	-32	-194	10	-7	97*[fluorescence artefact?]	-0.82
CC(=O)c1cccc(NC(=O)C2CCN(S(=O)(=O)c3ccccc3)CC2)c1	-17	-12	-12	9	-1	0.86
CCOc1ccc(N(CC(=O)NCC2CCCO2)C(=O)CCC(=O)Nc2ccccn2)cc1 (stereo not given)	-12	12	13	-13	7	-0.68
Cc1cc2ccccc2n1CCNC(=O)Cc1ccccc1	-3	-26	-25	22	-1	0.1
COc1ccc(CC(=O)Nc2cccc(-c3nnc(-c4cccc(C)c4)o3)c2)cc1OC	nt	nt	nt	nt	nt	3.1*
O=C1NC2(CCCC2)N=C1c1ccc(F)cc1	-4	12	0	0	7	-8*
CNC(CC(C)C)C(=O)NC1C(=O)NC(CC(N)=O)C(=O)NC2C(=O)NC3C(=O)NC(C(=O)NC(C(=O)O)c4cc(O)cc(O)c4-c4cc3ccc4O)C(O)c3ccc(c(Cl)c3)Oc3cc2cc(c3OC2OC(CO)C(O)C(O)C2OC2CC(C)(N)C(O)C(C)O2)Oc2ccc(cc2Cl)C1O (stereo not given)	nt	nt	nt	nt	nt	1.6
C=CCOC(=O)C1=C[C@H](c2csc3ccccc23)C[C@H](OCc2ccc(CO)cc2)O1	nt	nt	nt	nt	nt	0.8
O=C(NC1(C(F)(F)F)NC(=O)N(C2CCCCC2)C1=O)c1cccs1 (stereo not given)	7	11	6	-2	5	-3.3*
CCOC(=O)c1ccc(N2C(=O)C3CC=CCC3C2=O)cc1 (stereo not given)	-2	16	-2	5	-2	7.9*
CCOC(=O)C1CCN(CC(O)COc2ccc(C(C)=O)cc2)CC1 (stereo not given)	65*	1	nt	nt	5	-0.078
O=C(CSC1=NCCS1)N1CCN(c2ccc(Cl)cc2)CC1	-7	-4	-18	17	3	2.6*
